# Experimental data taken from paper PMC2775513 (Neuroscience, 2009).
# What was measured:
# [1] = test system: C-INSL7 antiserum (rabbit polyclonal); settings: ELISA; ref Phoenix Pharmaceuticals, Inc.; cited from earlier work
# [2] = test system: [125I]C-INSL7 binding sites, rat brain membranes; assay: [125I]C-INSL7 binding to rat brain membranes; settings: for inhibition of [125I]C-INSL7 binding: 1 to 1000 nM unlabeled peptide, ~0.3 nM [125I]C-INSL7, three independent experiments
# [3] = test system: cultured rat hypothalamic neurons; assay: Cytosolic Ca2+ measurement; format: cell-based; settings: for mean amplitude of the first spike of [Ca2+]i oscillations, Ca2+-free / rapid and transitory increase in [Ca2+]i (single spike, no plateau), Ca2+-free: Ca2+-free HBSS with 2.5 mM EGTA; for mean amplitude of the first spike of [Ca2+]i oscillations, Ca2+-free: INSL7 n=5/76, C-INSL7 n=7; for rapid and transitory increase in [Ca2+]i (single spike, no plateau), Ca2+-free: INSL7 n=11/76, C-INSL7 n=15
# How it was run: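 Cultured neonatal rat hypothalamic neurons (5 days, serum withdrawn 12 hr before) were loaded with 5 μM fura-2 AM for 45 min at room temperature and de-esterified 45 min. They were superfused with Ca2+-free HBSS containing 2.5 mM EGTA, and 100 nM peptide was applied. [Ca2+]i was derived from the 340/380 excitation ratio (emission 510 nm, 0.3 Hz). Responding cells were counted against cells tested.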
# [4] = test system: C-INSL7 antiserum (rabbit polyclonal); assay: Pre-absorption of C-INSL7 antiserum, immunohistochemistry of rat pons sections; settings: 1 μg/ml overnight
# [5] = test system: cultured rat hypothalamic neurons; assay: Cytosolic Ca2+ measurement; format: cell-based; settings: for neurons responding with fast calcium transient followed by oscillations / mean amplitude of the first spike, fast calcium transient followed by oscillations: INSL7 n=8/158, C-INSL7 n=11/276
# How it was run: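 Hypothalamic neurons from 1–3-day-old rats were papain-dissociated and cultured 5 days in Neurobasal-A/10% FCS with 1 μM cytosine arabinoside, then serum-free for 12 hr. Cells were loaded with 5 μM fura-2 AM (45 min, room temperature, dark), de-esterified 45 min, then superfused with HBSS at 1 ml/min. Peptide was applied at 10–1000 nM. 340/380 ratio (emission 510 nm, 0.3 Hz) was converted to [Ca2+]i.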
# [6] = test system: cultured rat hypothalamic neurons; assay: Membrane potential, optical imaging using DiSBAC4; format: cell-based; settings: 100 nM, DiSBAC4(3); for mean amplitude of membrane depolarization / mean amplitude of membrane hyperpolarization: resting potential −53 ± 2.1 mV; for mean amplitude of membrane depolarization: C-INSL7 n=7/153, INSL7 n=4; for mean amplitude of membrane hyperpolarization: C-INSL7 n=15/153, INSL7 n=6
# How it was run: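 Cultured neonatal rat hypothalamic neurons were loaded 30 min with DiSBAC4(3) in HBSS and superfused with 100 nM peptide. Fluorescence (excitation 480, emission 540 nm) was recorded at 10 points/min, background-subtracted. Calibration used 1 μM gramicidin in Na+-free solution with 17, 25 or 80 mM K+ (potentials by Nernst equation): a 1.092 fluorescence change equals 1 mV.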
# GPCR142 = settings: printed GPR142; ref Liu et al., 2003a, b; cited from earlier work
# GPCR135 [7] = settings: printed GPR135; ref Liu et al., 2003a, b; cited from earlier work
# GPCR135 (Homo sapiens) = GPCR135 (Homo sapiens) (UniProt Q9NSD7); assay: radioligand binding; settings: cited from earlier work
# GPCR142 (Homo sapiens) = GPCR142 (Homo sapiens) (UniProt Q8TDU9); assay: radioligand binding; settings: cited from earlier work
# GPCR135 [8] = settings: cells over-expressing GPCR135; ref Liu et al., 2003 a, b; cited from earlier work
# GPCR145 = settings: cells over-expressing GPCR145 (so in the source); ref Liu et al., 2003 a, b; cited from earlier work
# Chain of relaxin 3 (Q8WXF3 119-142): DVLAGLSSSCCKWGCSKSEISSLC
# Chain of UniProt Q8TDU9 (Q8TDU9 whole entry): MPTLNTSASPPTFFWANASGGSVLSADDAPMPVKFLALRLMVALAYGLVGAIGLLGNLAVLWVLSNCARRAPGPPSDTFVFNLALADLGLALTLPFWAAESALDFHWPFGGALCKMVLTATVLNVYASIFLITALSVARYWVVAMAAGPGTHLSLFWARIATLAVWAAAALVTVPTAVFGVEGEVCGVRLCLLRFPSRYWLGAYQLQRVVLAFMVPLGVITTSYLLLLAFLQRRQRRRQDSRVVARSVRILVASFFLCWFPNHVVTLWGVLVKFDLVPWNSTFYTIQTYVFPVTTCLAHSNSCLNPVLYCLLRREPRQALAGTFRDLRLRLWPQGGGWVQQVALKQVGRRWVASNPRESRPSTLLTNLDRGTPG
# Chain of UniProt Q9NSD7 (Q9NSD7 whole entry): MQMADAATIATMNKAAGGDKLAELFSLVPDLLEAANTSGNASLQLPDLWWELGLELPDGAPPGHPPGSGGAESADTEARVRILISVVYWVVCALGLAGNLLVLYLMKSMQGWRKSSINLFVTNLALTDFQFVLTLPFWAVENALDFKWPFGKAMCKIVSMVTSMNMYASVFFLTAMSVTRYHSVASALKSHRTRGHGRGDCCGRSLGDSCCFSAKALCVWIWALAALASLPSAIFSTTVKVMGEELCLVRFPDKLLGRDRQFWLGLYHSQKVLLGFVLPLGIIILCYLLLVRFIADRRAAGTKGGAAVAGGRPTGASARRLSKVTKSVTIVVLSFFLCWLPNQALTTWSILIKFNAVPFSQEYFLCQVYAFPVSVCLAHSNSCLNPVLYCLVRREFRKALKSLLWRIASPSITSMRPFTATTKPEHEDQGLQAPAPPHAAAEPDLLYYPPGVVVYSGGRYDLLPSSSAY
substance,measurement,setting,value
C-peptide of human preproinsulin-like peptide 7 [C-INSL7],cross-reactivity with C-INSL7 antiserum,[1],100%
same,inhibition of [125I]C-INSL7 binding,[2],in a dose-dependent manner
same,Bmax,"[2]; homologous competition, ~0.3 nM [125I]C-INSL7, pH 7.4, room temperature, 1 hr, nonspecific: 1 μM C-INSL7, n=3",45.4 ± 20.5 fmol/mg protein
same,Kd,"[2]; homologous competition, ~0.3 nM [125I]C-INSL7, ~0.5 mg membranes, pH 7.4, room temperature, 1 hr, nonspecific: 1 μM C-INSL7, n=3",17.7 ± 8.2 nM
same,concentration of maximum inhibition of [125I]C-INSL7 binding,[2]; unlabeled peptide 1 to 1000 nM,500 nM
same,"mean amplitude of the first spike of [Ca2+]i oscillations, Ca2+-free",[3]; 100 nM,497 ± 3.6 nM
same,"rapid and transitory increase in [Ca2+]i (single spike, no plateau), Ca2+-free",[3]; 100 nM,231 ± 2.6 nM
same,"cells responding with calcium oscillations, Ca2+-free","[3]; 100 nM, Ca2+-free saline, 7 cells",5%
same,"cells responding with single Ca2+ spike, Ca2+-free","[3]; 100 nM, Ca2+-free saline, 15 cells",11%
same,immunoreactivity after pre-absorption of C-INSL7 antiserum with peptide,[4],immunoreactivity was not detected
same,amplitude of the first spike of [Ca2+]i oscillations,"[5]; 10 nM, HBSS, fura-2, n = 6",137 ± 2.6 nM
same,stable (sustained) [Ca2+]i elevation,"[5]; 10 nM, HBSS, fura-2, n = 6",118 ± 2.4 nM
same,neurons responding with fast and sustained increase in [Ca2+]i,"[5]; 100 nM, HBSS, 36 of 276",13%
same,neurons responding with fast calcium transient followed by oscillations,"[5]; 100 nM, HBSS",4%
same,"mean amplitude of the first spike, fast calcium transient followed by oscillations","[5]; 100 nM, HBSS, fura-2",763 ± 4.2 nM
same,mean amplitude of fast and sustained increase in [Ca2+]i,"[5]; 100 nM, HBSS, fura-2, n=36/276",405 ± 3.1 nM
same,amplitude of the first spike of [Ca2+]i oscillations,"[5]; 1,000 nM, HBSS, fura-2, n = 7",1051 ± 9.8 nM
same,mean amplitude of fast and sustained increase in [Ca2+]i,"[5]; 1,000 nM, HBSS, fura-2, n = 8",731 ± 4.7 nM
same,concentration dependence of calcium oscillations,"[5]; 10, 100 and 1000 nM, HBSS",also in a concentration-dependent manner
same,concentration dependence of fast and sustained increase in [Ca2+]i,"[5]; 10, 100 and 1000 nM, HBSS",in a concentration-dependent manner
same,"Δ[Ca2+]i, fast and sustained rise, after ryanodine pretreatment","[5]; C-INSL7 100 nM, ryanodine 5 μM, 15 min pretreatment, n = 7",391 ± 3.6 nM
same,fraction of neurons depolarized (n responding/tested),[6],7/153
same,fraction of neurons hyperpolarized (n responding/tested),[6],15/153
same,mean amplitude of membrane depolarization,[6],11 ± 1.6 mV
same,mean amplitude of membrane hyperpolarization,[6],7 ± 1.3 mV
"insulin-like peptide 7 [INSL7, reference compound]",binding affinity,GPCR142,high affinity
same,inhibition of [125I]C-INSL7 binding,[2],did not inhibit
same,"mean amplitude of the first spike of [Ca2+]i oscillations, Ca2+-free",[3]; 100 nM,583 ± 7.4 nM
same,"rapid and transitory increase in [Ca2+]i (single spike, no plateau), Ca2+-free",[3]; 100 nM,307 ± 4.2 nM
same,"fraction of neurons with [Ca2+]i oscillations, Ca2+-free (n responding/tested)","[3]; 100 nM, Ca2+-free medium",5/76
same,effect of Ca2+-free solution on calcium spike,"[3]; type 1 response, Ca2+-free vs normal solution",not significantly altered in a Ca^2+-free solution
same,binding affinity,GPCR135 [7],high affinity
same,neurons responding with fast calcium transient followed by oscillations,"[5]; 100 nM, HBSS",5%
same,"mean amplitude of the first spike, fast calcium transient followed by oscillations","[5]; 100 nM, HBSS, fura-2",1268 ± 39 nM
same,"mean increase of [Ca2+]i, fast, transitory","[5]; 100 nM, HBSS, fura-2, n=27/158",817 ± 6.3 nM
same,"neurons responding with fast, transitory increase of [Ca2+]i","[5]; 100 nM, HBSS, n=27/158",17%
same,mean amplitude of membrane depolarization,[6],9 ± 2.6 mV
same,mean amplitude of membrane hyperpolarization,[6],5 ± 1.8 mV
relaxin 3 (from UniProt Q8WXF3),Kd,GPCR135 (Homo sapiens),0.31 nM
same,Kd,GPCR142 (Homo sapiens),1.9 nM
Recombinant human relaxin 3: Recombinant human relaxin 3,GTPγS binding,GPCR135 [8],potently stimulated
same,cAMP formation,GPCR135 [8],inhibited
same,GTPγS binding,GPCR145,potently stimulated
same,cAMP formation,GPCR145,inhibited
ryanodine [reference compound],effect of ryanodine pretreatment on C-INSL7-induced [Ca2+]i oscillations,"[5]; ryanodine 5 μM, 15 min, C-INSL7 100 nM",abolishing the [Ca^2+]i oscillations
